# Laboratory results: ChEMBL document CHEMBL3994579, “Synthesis and antibacterial activity of novel 3-O-descladinosylazithromycin derivatives” (2017)
# Experiments:
# Assay type in all cases: functional
# Staphylococcus aureus [1] = test: Antibacterial activity against erythromycin-susceptible Staphylococcus aureus ATCC 25923 by broth microdilution method
# Outline: (§1)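 MICs were determined in vitro by broth microdilution following the NCCL-recommended method. Azithromycin and clarithromycin were run alongside as reference antibiotics on the same strain panel.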
# Escherichia coli = test: Antibacterial activity against penicillin-susceptible Escherichia coli ATCC 25922 by broth microdilution method; outline: as §1
# Streptococcus pyogenes [2] = test: Antibacterial activity against erythromycin-susceptible Streptococcus pyogenes clinical isolate by broth microdilution method; outline: as §1
# Pseudomonas aeruginosa = test: Antibacterial activity against penicillin-susceptible Pseudomonas aeruginosa ATCC 27853 by broth microdilution method; outline: as §1
# Bacillus subtilis = test: Antibacterial activity against erythromycin/penicillin-susceptible Bacillus subtilis ATCC 9372 by broth microdilution method; outline: as §1
# [3] = tested on: Staphylococcus epidermidis; test: Antibacterial activity against penicillin-resistant Staphylococcus epidermidis clinical isolate by broth microdilution method
# Outline: (§2)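 Broth microdilution per NCCL recommendation, read as minimal inhibitory concentration, run alongside azithromycin and clarithromycin references. Strains: S. pneumoniae B1 (erythromycin-resistant, ermB), A22072 (erythromycin-resistant, mefA), AB11 (erythromycin-resistant, erm and mef); S. aureus ATCC29213 ([…]); S. epidermidis clinical isolate (penicillin-resistant, not characterized).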
# Staphylococcus aureus [4] = test: Antibacterial activity against […] Staphylococcus aureus ATCC 29213 by broth microdilution method; outline: as §2
# Streptococcus pneumoniae [5] = test: Antibacterial activity against erythromycin-resistant Streptococcus pneumoniae B1 expressing ermB gene by broth microdilution method; outline: as §2
# Streptococcus pneumoniae [6] = test: Antibacterial activity against erythromycin-resistant Streptococcus pneumoniae A22072 expressing mefA gene by broth microdilution method; outline: as §2
# Streptococcus pneumoniae [7] = test: Antibacterial activity against erythromycin-resistant Streptococcus pneumoniae AB11 expressing ermB/mefA genes by broth microdilution method; outline: as §2
# Streptococcus pyogenes [8] = test: Antibacterial activity against erythromycin-resistant Streptococcus pyogenes R1 clinical isolate by broth microdilution method
Compound,MIC (Staphylococcus aureus [1]) [µg/mL],MIC (Escherichia coli) [µg/mL],MIC (Streptococcus pyogenes [2]) [µg/mL],MIC (Pseudomonas aeruginosa) [µg/mL],MIC (Bacillus subtilis) [µg/mL],MIC [3] [µg/mL],MIC (Staphylococcus aureus [4]) [µg/mL],MIC (Streptococcus pneumoniae [5]) [µg/mL],MIC (Streptococcus pneumoniae [6]) [µg/mL],MIC (Streptococcus pneumoniae [7]) [µg/mL],MIC (Streptococcus pyogenes [8]) [µg/mL]
CC[C@H]1OC(=O)[C@H](C)[C@@H](OC(=O)Nc2cccc(C)c2)[C@H](C)[C@@H](O[C@@H]2O[C@H](C)C[C@H](N(C)C)[C@H]2O)[C@](C)(O)C[C@@H](C)CN(C)[C@H](C)[C@@H](OC(=O)NCc2ccc(C)cc2)[C@]1(C)O,8,64,4,64,8,4,128,64,32,16,32
CC[C@H]1OC(=O)[C@H](C)[C@@H](O)[C@H](C)[C@@H](O[C@@H]2O[C@H](C)C[C@H](N(C)C)[C@H]2OC(=O)Nc2ccc(F)cc2)[C@](C)(O)C[C@@H](C)CN(C)[C@H](C)[C@H]2OC(=O)O[C@@]21C,16,128,1,128,64,64,128,64,4,8,64
CC[C@H]1OC(=O)[C@H](C)[C@@H](OC(=O)Nc2cccc(C)c2)[C@H](C)[C@@H](O[C@@H]2O[C@H](C)C[C@H](N(C)C)[C@H]2O)[C@](C)(O)C[C@@H](C)CN(C)[C@H](C)[C@H]2OC(=O)O[C@@]21C,2,64,1,64,8,4,64,64,8,16,32
CC[C@H]1OC(=O)[C@H](C)[C@@H](OC(=O)Nc2ccccc2C)[C@H](C)[C@@H](O[C@@H]2O[C@H](C)C[C@H](N(C)C)[C@H]2OC(C)=O)[C@](C)(O)C[C@@H](C)CN(C)[C@H](C)[C@H]2OC(=O)O[C@@]21C,16,64,1,64,8,128,64,256,8,16,256
CC[C@H]1OC(=O)[C@H](C)[C@@H](OC(=O)NCc2ccccc2)[C@H](C)[C@@H](O[C@@H]2O[C@H](C)C[C@H](N(C)C)[C@H]2OC(C)=O)[C@](C)(O)C[C@@H](C)CN(C)[C@H](C)[C@H]2OC(=O)O[C@@]21C,64,128,8,128,64,64,64,128,32,64,128
CC[C@H]1OC(=O)[C@H](C)[C@@H](OC(=O)N(C)c2ccccc2)[C@H](C)[C@@H](O[C@@H]2O[C@H](C)C[C@H](N(C)C)[C@H]2O)[C@](C)(O)C[C@@H](C)CN(C)[C@H](C)[C@H]2OC(=O)O[C@@]21C,4,64,0.125,64,4,8,64,64,2,4,64
CC[C@H]1OC(=O)[C@H](C)[C@@H](OC(=O)Nc2ccccc2)[C@H](C)[C@@H](O[C@@H]2O[C@H](C)C[C@H](N(C)C)[C@H]2O)[C@](C)(O)C[C@@H](C)CN(C)[C@H](C)[C@@H](OC(=O)NCc2ccc(C)cc2)[C@]1(C)O,32,128,4,128,32,16,128,64,16,64,64
CC[C@H]1OC(=O)[C@H](C)[C@@H](OC(=O)Nc2ccc(F)cc2)[C@H](C)[C@@H](O[C@@H]2O[C@H](C)C[C@H](N(C)C)[C@H]2O)[C@](C)(O)C[C@@H](C)CN(C)[C@H](C)[C@H]2OC(=O)O[C@@]21C,32,128,0.25,128,16,64,64,32,2,8,64
CC[C@H]1OC(=O)[C@H](C)[C@@H](OC(=O)n2ccnc2)[C@H](C)[C@@H](O[C@@H]2O[C@H](C)C[C@H](N(C)C)[C@H]2OC(C)=O)[C@](C)(O)C[C@@H](C)CN(C)[C@H](C)[C@H]2OC(=O)O[C@@]21C,128,32,8,128,128,128,128,256,16,256,56
CC[C@H]1OC(=O)[C@H](C)[C@@H](O)[C@H](C)[C@@H](O[C@@H]2O[C@H](C)C[C@H](N(C)C)[C@H]2OC(=O)Nc2ccccc2C)[C@](C)(O)C[C@@H](C)CN(C)[C@H](C)[C@H]2OC(=O)O[C@@]21C,4,64,0.5,64,4,16,32,64,2,4,64
CC[C@H]1OC(=O)[C@H](C)[C@@H](O)[C@H](C)[C@@H](O[C@@H]2O[C@H](C)C[C@H](N(C)C)[C@H]2OC(=O)Nc2ccccc2)[C@](C)(O)C[C@@H](C)CN(C)[C@H](C)[C@H]2OC(=O)O[C@@]21C,32,64,0.5,32,32,32,128,128,8,8,128
CC[C@H]1OC(=O)[C@H](C)[C@@H](O)[C@H](C)[C@@H](O[C@@H]2O[C@H](C)C[C@H](N(C)C)[C@H]2OC(=O)Nc2cccc(F)c2)[C@](C)(O)C[C@@H](C)CN(C)[C@H](C)[C@H]2OC(=O)O[C@@]21C,32,128,1,128,128,64,128,256,8,16,128
CC[C@H]1OC(=O)[C@H](C)[C@@H](OC(=O)N(C)c2ccccc2)[C@H](C)[C@@H](O[C@@H]2O[C@H](C)C[C@H](N(C)C)[C@H]2OC(C)=O)[C@](C)(O)C[C@@H](C)CN(C)[C@H](C)[C@H]2OC(=O)O[C@@]21C,,,,,,128,,,,,
CCCCc1ccc(NC(=O)O[C@H]2[C@H](O[C@@H]3[C@@H](C)[C@H](O)[C@@H](C)C(=O)O[C@H](CC)[C@@]4(C)OC(=O)O[C@@H]4[C@@H](C)N(C)C[C@H](C)C[C@@]3(C)O)O[C@H](C)C[C@@H]2N(C)C)cc1,32,128,8,128,128,64,128,256,64,32,64
CC[C@H]1OC(=O)[C@H](C)[C@@H](O)[C@H](C)[C@@H](O[C@@H]2O[C@H](C)C[C@H](N(C)C)[C@H]2OC(=O)Nc2cccc(C)c2)[C@](C)(O)C[C@@H](C)CN(C)[C@H](C)[C@H]2OC(=O)O[C@@]21C,32,64,1,128,32,32,128,128,128,64,64
CC[C@H]1OC(=O)[C@H](C)[C@@H](OC(=O)Nc2cccc(OC)c2)[C@H](C)[C@@H](O[C@@H]2O[C@H](C)C[C@H](N(C)C)[C@H]2O)[C@](C)(O)C[C@@H](C)CN(C)[C@H](C)[C@H]2OC(=O)O[C@@]21C,16,64,2,64,16,32,64,64,16,16,64
CCCCCCNC(=O)O[C@@H]1[C@@H](C)N(C)C[C@H](C)C[C@@](C)(O)[C@H](O[C@@H]2O[C@H](C)C[C@H](N(C)C)[C@H]2O)[C@@H](C)[C@H](OC(=O)Nc2ccccc2)[C@@H](C)C(=O)O[C@H](CC)[C@@]1(C)O,16,64,1,64,4,,,,,,
CC[C@H]1OC(=O)[C@H](C)[C@@H](OC(=O)Nc2cccc(Cl)c2)[C@H](C)[C@@H](O[C@@H]2O[C@H](C)C[C@H](N(C)C)[C@H]2O)[C@](C)(O)C[C@@H](C)CN(C)[C@H](C)[C@H]2OC(=O)O[C@@]21C,8,128,0.25,128,16,0.5,64,32,1,4,32
